# From PubChem BioAssay
# MrgX1 PAM: positive allosteric modulators of MrgX1, primary screen, HEK293 cells, Fluo-4 calcium flux | FDSS; stronger effect = higher value | B-score at 10 µM | 310,000 compounds, 0.63% hits;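 active = plate-corrected calcium response at least 3 library SD above typical, normal starting fluorescence, not activating the receptor alone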;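 note: compound read alongside a low EC10 to EC30 dose of BAM8-22 agonist; peak minus trough fluorescence over baseline measured at the second addition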
# MrgX1 agonist: agonists of human MrgX1 receptor, primary screen, HEK293 cells, Fluo-4 calcium flux. Fluo-4 calcium fluorescence, agonist mode; stronger effect = higher value. B-score at 10 µM. 310,000 compounds, 0.44% hits. AID 588627, 2011;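 active = calcium response B-score plate-corrected fluorescence ratio at least 3 library SD, with starting fluorescence B-score inside 5 SD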
#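 Test system: Stable human MrgX1 HEK293 cell line | Schedule: Overnight plating before 1 h dye loading | Read-out basis: Baseline-normalised fluorescence change ratio, B-scored | Detection: Kinetic calcium dye fluorescence, Fluo-4 NW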
# Kir21 block: inhibitors of mouse Kir2.1 inward-rectifier potassium channel; Inward rectifier potassium channel 2 (Mus musculus), P35561; HEK293-Kir2.1, FluxOR thallium flux fluorescence; stronger effect = lower value; B-score at 10 µM; 310,000 compounds, 0.85% hits;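 active = fluorescence ratio B-score at or below minus 3 SD of library scores, with starting-brightness B-score within 2 SD, cut at about -4.2 in these data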;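 note: channel flux triggered by added potassium and thallium sulfate stimulus; B-score of peak minus minimum fluorescence over baseline after thallium stimulus; more negative B-score means stronger Kir2.1 block with less thallium influx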
# Target sequence (P35561 whole entry, looked up): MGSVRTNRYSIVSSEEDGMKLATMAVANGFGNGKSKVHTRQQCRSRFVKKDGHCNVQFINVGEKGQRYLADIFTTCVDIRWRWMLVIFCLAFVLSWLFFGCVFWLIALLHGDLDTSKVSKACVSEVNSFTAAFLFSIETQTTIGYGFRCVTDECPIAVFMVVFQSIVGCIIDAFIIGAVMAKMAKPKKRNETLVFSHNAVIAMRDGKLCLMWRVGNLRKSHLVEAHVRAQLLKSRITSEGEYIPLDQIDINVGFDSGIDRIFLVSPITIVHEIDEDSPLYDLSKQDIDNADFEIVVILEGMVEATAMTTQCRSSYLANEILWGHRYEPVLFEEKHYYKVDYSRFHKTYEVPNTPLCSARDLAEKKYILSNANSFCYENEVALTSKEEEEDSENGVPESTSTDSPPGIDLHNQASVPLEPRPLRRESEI
# RGS4 block: RGS4 inhibitors, primary screen, cell-based, HEK293 M3R inducible RGS4, calcium flux. Fluo-4 calcium flux; stronger effect = higher value; triggered by carbachol at its EC20. 310,000 compounds, 0.45% hits. Regulator of G-protein signaling 4 (Homo sapiens), P49798. B-score at 10 µM;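 active = B-score, a plate-corrected calcium signal, over three deviations above library mean, with baseline fluorescence within five deviations of library mean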;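 note: RGS4 expression induced by doxycycline in cells with stable M3 receptor; B-score is computed from the integrated fluorescence ratio over baseline after carbachol; higher B-score means a larger calcium signal and so more RGS4 inhibition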
# Target sequence (P49798 whole entry, looked up): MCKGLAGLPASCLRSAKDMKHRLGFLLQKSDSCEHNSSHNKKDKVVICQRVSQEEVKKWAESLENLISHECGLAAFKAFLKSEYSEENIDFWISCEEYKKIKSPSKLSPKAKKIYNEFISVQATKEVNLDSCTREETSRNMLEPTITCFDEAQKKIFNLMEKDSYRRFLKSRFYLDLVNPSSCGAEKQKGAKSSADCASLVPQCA
# MrgX1 antag: antagonists of human MrgX1 receptor, primary screen, HEK293 cells, Fluo-4 calcium flux. Mas-related G-protein coupled receptor member X1 (Homo sapiens), Q96LB2. BAM8-22 antagonism; stronger effect = lower value. B-score at 10 µM. 310,000 compounds, 1.3% hits;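 active = calcium-response B-score plate-corrected more than 3 library SD below zero, starting fluorescence within 5 deviations, no agonist response on first addition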;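 note: peak minus trough fluorescence over baseline after final BAM8-22 challenge near maximal dose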
# RGS4 pot: RGS4 potentiators or activators, primary screen, cell-based, HEK293 M3R inducible RGS4, calcium flux; 310,000 compounds, 0.92% hits; B-score at 10 µM; carbachol calcium flux Fluo4; stronger effect = lower value;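 active = B-score of the integrated calcium signal more than 4 SD below the library mean, with starting fluorescence not abnormally high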;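 note: negative B-score means reduced calcium response which marks RGS4 activation or potentiation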
#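 System: HEK293 FlpIn-TREx cells, stable M3R, doxycycline-inducible RGS4. Timing: overnight RGS4 induction, 30 min dye load 37 °C, 20 min compound RT. Also added: carbachol, ECmax concentration. Measured by: Fluo4 fluorescence kinetic imaging of calcium. Evaluation: integrated calcium ratio converted to B score.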
# Starred values were filed as active, the others as inactive; i = inactive; . = no result given. The list is not random: actives were taken first. Their share in the collection is about 4.1%.
SMILES,MrgX1 PAM,MrgX1 agonist,Kir21 block,RGS4 block,MrgX1 antag,RGS4 pot
Cc1cc(C)c2c(=O)n(CC(=O)NCCCN3CCN(c4ccccc4F)CC3)sc2n1,i,i,-5.53*,i,i,-9.63*
COc1ccc(C(=O)NNC(=S)NC(=O)c2cccnc2)cc1,i,i,-0.02,i,i,i
CCNc1ccc(Br)cc(C(=O)/C=C/c2ccc(Cl)cc2Cl)c1=O,i,i,-2.14,i,-6.1*,i
Cc1cccc(CN2CCc3c([nH]c4ccccc34)C2)c1,i,i,-5.87*,i,i,i
Cc1ccc(NC(=O)CSc2nnc3ccc(-c4cccnc4)nn23)cc1,i,i,0.43,i,i,i
CC(C)c1ccc(Nc2cnn(C34CC5CC(CC(CC(=O)O)(C5)C3)C4)c(=O)c2Cl)cc1,i,i,-1.11,i,i,i
COc1ccccc1NC(=S)N/N=C/c1cccc(C)c1,i,i,-0.5,i,i,i
Cc1cc(C)cc(-n2c(C)cc(/C=N/NC(=O)CSc3ncccn3)c2C)c1,i,i,-2.61,i,i,-8.35*
Cc1nc(N2CCCCC2)c2c(C)c(C(=O)Nc3ccc4c(c3)OCCO4)sc2n1,i,i,1.75,i,i,-7.01*
COc1ccc(NC(=O)CSc2nc3ccccc3c(=O)n2CCCN2CCCCC2)c(OC)c1,i,i,-6.13*,i,i,i
CCC(C)Sc1ccc([C@@H]2[C@H]3C(=O)N(CC)C(=O)[C@H]3[C@]3(C(=O)OC)CCCCN23)cc1 (some centres undefined),i,i,.,.,i,.
O=C(CCCc1ccccc1)Nc1ccnn1C1CCN(Cc2ccccc2)CC1,i,i,-2.84,i,i,i
CC(OC(=O)/C(C#N)=C/c1ccc(N(C)C)cc1)C(=O)N(C)c1ccccc1 (centres undefined),i,i,-2.17,i,i,-7.2*
CCOC(=O)C1(CCOc2ccccc2)CCN(Cc2cccc(OCCO)c2)CC1,i,i,-0.99,i,i,i
Cc1ccc(C(NC(=O)N2CCCC2)C(Cl)Cl)cc1F (centres undefined),i,i,-1.13,i,-4.78*,i
S=C(NC1CC2CCC1C2)N1CCN(c2cccc(Cl)c2)CC1 (centres undefined),i,i,0.08,i,i,i
CCN1CCN(c2ccc(S(=O)(=O)N3CCCCC3)cc2NC(=O)C(C)Oc2ccc(F)cc2)CC1 (centres undefined),i,i,-5.19*,i,i,i
COc1ccc2nc(N)sc2c1,i,i,0.47,i,i,i
COc1ccccc1N1CCN(C(=O)CSc2nc3ccccc3nc2N2CCCCC2)CC1,i,i,-3.02,i,i,i
CC1CN(S(=O)(=O)c2ccccc2)CN1C(=O)N1CCOCC1 (centres undefined),i,i,-0.45,i,i,i
CCc1ccc(/C=N\NC(=O)c2ccc(Br)o2)s1,i,i,0.74,i,-4.93*,i
Cc1occc1C(=O)N1CCN(c2ccccc2)CC1,i,i,-0.02,i,i,i
COc1ccc(C(=O)c2sc3nc(-c4ccccc4)ccc3c2N)cc1,10.7*,i,1.63,i,i,i
COc1cccc(/C=N/NC(=O)c2c(C)nc3ccc(Br)cn23)c1O,i,i,0.22,i,i,i
CCc1ccc(S(=O)(=O)NCCc2csc(-c3ccccc3)n2)s1,i,i,-4.48*,i,i,i
SMILES,MrgX1 PAM,MrgX1 agonist,Kir21 block,RGS4 block,MrgX1 antag,RGS4 pot
CCNC(=O)COC(=O)c1cc(S(=O)(=O)N2CCCc3ccccc32)ccc1Cl,i,i,-4.39*,i,i,i
CCOc1ccc(S(=O)(=O)N2CCN(C(=O)Cc3ccc(S(=O)(=O)N4CCOCC4)s3)CC2)cc1,i,i,0.29,i,i,-7.27*
COc1ccc(OC)c(S(=O)(=O)NCc2csc(-c3ccccc3)n2)c1,i,i,-4.23*,i,i,i
COC(=O)c1ccccc1NC(=O)C(C)Oc1ccccc1 (centres undefined),i,i,.,.,i,.
CN(C)CCCn1c(=O)n(CCc2ccccc2)c(=O)c2c3c(sc21)CCCCC3,i,i,-2.99,i,i,i
CC[n+]1c(/C=C/N(C)c2ccccc2)oc2ccc(F)cc21,i,i,-3.19,i,-4.7*,i
Cc1[nH]nc2c1C(c1ccc(F)cc1)C(C#N)=C(N)O2 (centres undefined),i,i,-0.78,i,i,i
CCCCCNCC(=O)Nc1cccc(C(=O)Nc2cccc(C(F)(F)F)c2)c1,i,i,0.01,i,-6.95*,i
O=[N+]([O-])c1ccc(NC(=S)NCCc2ccc(F)cc2)cc1,i,30.3*,-5.25*,i,i,i
CCCN(c1nc(C)cc(OC)n1)S(=O)(=O)c1ccccc1,i,i,-8.32*,i,i,i
CSc1cccc(CN2CCCC(C(=O)Nc3cccc(-n4cccn4)c3)C2)c1 (centres undefined),i,i,-0.94,i,i,-7.31*
CCn1nc(NS(=O)(=O)c2ccccc2[N+](=O)[O-])c2cc3ccc(C)cc3nc21,9.19*,i,0.59,i,i,i
Cc1cc(/C=C2\SC(=S)N(Cc3ccco3)C2=O)c(C)n1-c1ccccc1,i,i,0.02,i,-4.52*,i
O=S(=O)(Nc1cccc(-c2cn3ccsc3n2)c1)c1ccc(F)cc1,i,i,-1.26,i,i,i
COc1ccccc1CNC(c1ccccc1)c1ccccc1,i,i,-2.82,i,i,i
COc1cc(N(C(=O)Cc2cccs2)C(C(=O)NC2CCCCC2)c2ccc(C)cc2)ccc1-n1cnnn1 (centres undefined),i,i,-0.12,i,-6.32*,i
O=C(CN(Cc1ccc(F)cc1)C(=O)Cn1nnc2ccccc21)NCC1CCCO1 (centres undefined),16.5*,i,0.01,i,i,i
OC(COc1cc(Cl)c(Cl)cc1Cl)CN1CCN(c2ncccn2)CC1 (centres undefined),i,i,-0.51,i,i,i
